Consider 16 compounds from PubChem BioAssay AID651753 (Broad Institute, 2012).

Values joined by “and” are separate entries in the source; they are usually repeats but may differ in a detail not shown here. Identical values can stand only once. Active and inactive are the calls of the source.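 Rule for the calls: active = falling-signal curve whose AC50 is no more than twice the top valid dose; inconclusive = flat fit with moderate inhibition, or poor fit; inactive = the rest.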

The subject of one experiment is SK-MEL-5 TRPM1-promoter luciferase, luminescence, 24 h. As to the kind of experiment: inhibitors of MITF-driven TRPM1 promoter activity, dose response, cell-based, SK-MEL-5, luciferase, dry powder, set 10 (AID 651753).
Conditions: not given
In a few lines: (§1)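 Test system – TRPM1-promoter luciferase SK-MEL-5 melanoma cells · Amount – 2000 cells per well · Buffer or medium – DMEM lacking phenol red, plus 10% heat-inactivated FBS · Incubation – 24 h compound exposure at 37 °C, added day after seeding · Signal – Steady-Glo luminescence, 5 min at room temperature · Measure – luminescence change, decrease reflecting reduced MITF-driven TRPM1 expression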
With `NS(=O)(=O)c1ccc(NC2=CC(=O)c3ccccc3C2=O)cc1`, the AC50 (commonly the concentration at which the activity in the assay is half-maximal) is 0.651 µM and 0.229 µM.
As for `CC(C)N1CCN(C2=C(Nc3ccc(F)cc3)C(=O)c3ccccc3C2=O)CC1`, the AC50 is 29.2 µM.
Still for that read-out and setting: the value for `CCN1CCN(C2=C(Nc3ccc(F)cc3F)C(=O)c3ccccc3C2=O)CC1` was 11.4 µM.
Still for that read-out and setting: the value for `O=C1C(Nc2cccc(Cl)c2)=C(N2CCCC2)C(=O)c2ccccc21` was > 70 µM (inactive).
Same read-out and setting: the same measure for `COc1ccc(NC2=C(N3CCCCC3)C(=O)c3ccccc3C2=O)cc1`: 17.2 µM.
Regarding `NC1=CC(=O)c2ccccc2C1=O`, the AC50 was 1.39 µM.
Still for that read-out and setting: the same measure for `O=C1C=C(Nc2ccc([N+](=O)[O-])c(C(F)(F)F)c2)C(=O)c2ccccc21`: 0.718 µM; for `O=C1C(Nc2ccc(Cl)cc2)=C(N2CCCC2)C(=O)c2ccccc21`: > 70 µM (inactive); for `CN1CCN(C2=C(Nc3ccc(F)cc3F)C(=O)c3ccccc3C2=O)CC1`: 13.1 µM.
On to `O=C1C=C(Nc2ccccc2)C(=O)c2ccccc21`, for which the concentration at half-maximal activity (AC50) was 3.89 µM.
The same measure, in the same setting: the value for `O=C1C(Nc2ccc(Br)cc2)=C(N2CCCCC2)C(=O)c2ccccc21` was 19.2 µM.
As for `COC1=C(NS(=O)(=O)c2ccccc2)C(=O)c2ccccc2C1=O`, the AC50 was 8.13 µM.
Take `CC(C)N1CCN(C2=C(Nc3ccc(F)cc3F)C(=O)c3ccccc3C2=O)CC1`: the AC50 was 12.6 µM.
The same measure, in the same setting: the value for `O=C(NC1=C(N2CCN(c3ccccc3)CC2)C(=O)c2ccccc2C1=O)c1ccccc1` was > 70 µM (inactive); that for `O=C1C(Nc2ccc(F)cc2)=C(N2CCCCC2)C(=O)c2ccccc21` was 18.5 µM.
As to `Cc1ccc(NC2=CC(=O)c3ccccc3C2=O)cc1`, the AC50 is 3.13 µM.

Test system in another experiment: not listed separately
The experiment is described as above. The following applies: SK-MEL-5 TRPM1-promoter luciferase, luminescence, 24 h; at 35 µM (top of the series). Summed up:
as §1
For `Cc1ccc(NC2=CC(=O)c3ccccc3C2=O)cc1`, the activity change, negative = inhibition was 76.9% (inactive).
